# Data taken from ChEMBL document CHEMBL1139334, “Discovery of novel analgesic and anti-inflammatory 3-arylamine-imidazo[1,2-a]pyridine symbiotic prototypes” (Bioorg Med Chem, 2009).
# pIC50: −log10 of the molar value. The source made the active and inactive calls. No cut-off for these calls is given here.
# Assays:
# Mus musculus [1] = experiment: Analgesic activity in Swiss mouse assessed as inhibition of acetic acid-induced abdominal constriction at 100 umol/kg, po administered 1 hr before acetic acid challenge; format: functional; settings: Abdomen
# How it was run: (§1)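 Swiss mice (18–23 g) received compounds orally as a suspension in 5% arabic gum in saline; controls received an equal volume of vehicle. After 1 h, 0.6% acetic acid (0.1 ml/10 g) was given ip. Constrictions were counted for 20 min, starting 10 min after injection. Results are % inhibition versus vehicle; N = 7–10 per group; mean ± SEM; one-way ANOVA with Dunnett test.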
# Rattus norvegicus [2] = experiment: Antihyperalgesic activity in Wistar rat assessed as inhibition of capsaicin-induced thermal hyperalgesia at 100 umol/kg, po; format: functional, organism-based
# How it was run: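 Fasted Wistar rats of both sexes (150–200 g) had basal and acclimatization withdrawal latencies recorded on a 52 °C hot plate. Compound was given orally 1 h before an intraplantar injection of 5% capsaicin in DMSO into the right hind paw. Right hind paw withdrawal latency was timed by chronometer at 2, 5, 10, 30 and 60 min post-challenge.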
# Rattus norvegicus [3] = experiment: Antiinflammatory activity in Wistar rat assessed as inhibition of carrageenan-induced paw edema at 100 umol/kg, po measured 3 hrs post carrageenan challenge; format: functional
# How it was run: (§2)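 Fasted Wistar rats of both sexes (150–200 g) were dosed orally with a suspension in 5% arabic gum in saline; controls received vehicle. After 1 h, 1% carrageenan (0.1 ml, […]) was injected subplantarly into the right hind paw and sterile saline into the left. Paw volumes were read by glass plethysmometer 3 h later. Edema is the carrageenan-minus-saline paw volume; results are % inhibition versus vehicle.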
# [4] = biological target: T1, Prostaglandin G/H synthase 2 (Homo sapiens, UniProt P35354); experiment: Inhibition of PGHS2 in human whole blood assessed as inhibition of TXB2 production by radioimmunoassay; format: tissue-based
# T1 sequence (P35354 whole entry): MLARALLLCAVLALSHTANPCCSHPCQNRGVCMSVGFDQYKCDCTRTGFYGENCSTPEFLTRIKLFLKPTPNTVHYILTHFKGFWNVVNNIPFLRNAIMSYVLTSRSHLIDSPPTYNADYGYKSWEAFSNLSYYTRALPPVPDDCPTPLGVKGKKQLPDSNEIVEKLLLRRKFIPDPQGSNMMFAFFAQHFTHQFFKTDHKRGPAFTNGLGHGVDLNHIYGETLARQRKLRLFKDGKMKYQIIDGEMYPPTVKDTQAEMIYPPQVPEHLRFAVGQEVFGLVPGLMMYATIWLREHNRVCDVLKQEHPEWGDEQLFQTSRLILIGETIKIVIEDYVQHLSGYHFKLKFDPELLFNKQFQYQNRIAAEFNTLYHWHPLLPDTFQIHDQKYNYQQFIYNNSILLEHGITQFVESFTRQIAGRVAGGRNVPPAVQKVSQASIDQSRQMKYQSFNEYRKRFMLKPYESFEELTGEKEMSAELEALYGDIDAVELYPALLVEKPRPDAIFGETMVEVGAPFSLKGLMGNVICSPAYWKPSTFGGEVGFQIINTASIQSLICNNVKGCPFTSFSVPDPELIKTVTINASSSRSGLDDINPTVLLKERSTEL
# Mus musculus [5] = experiment: Analgesic activity in po dosed Swiss mouse assessed as inhibition of acetic acid-induced abdominal constriction administered 1 hr before acetic acid challenge; format: functional; settings: Abdomen; how it was run: as §1
# Rattus norvegicus [6] = experiment: Antiinflammatory activity in po dosed Wistar rat assessed as inhibition of carrageenan-induced paw edema measured 3 hrs post carrageenan challenge; format: functional; how it was run: as §2
Structure (SMILES),inhibition in vivo at 100 µmol/kg (Mus musculus [1]) [%],Activity (Rattus norvegicus [2]),inhibition in vivo at 100 µmol/kg (Rattus norvegicus [3]) [%],pIC50 [4],ED50 (Mus musculus [5]) [µmol/kg],ED50 (Rattus norvegicus [6]) [µmol/kg]
CS(=O)(=O)c1ccc(-c2nc3ccccn3c2Nc2ccccc2)cc1,7.4,inactive,28.2,–,–,–
CS(=O)(=O)c1ccc(Nc2c(-c3ccncc3)nc3ccccn23)cc1,33.6,Active,1.8,–,–,–
CS(=O)(=O)c1ccc(Nc2c(-c3ccccn3)nc3ccccn23)cc1,33.7,Active,18.5,–,–,–
COc1ccc(Nc2c(-c3ccc(S(C)(=O)=O)cc3)nc3ccccn23)cc1,53,inactive,41.7,5.55,22.7,8.7
c1ccc(Nc2c(-c3ccccn3)nc3ccccn23)cc1,-3,Active,33.4,4.73,–,–
Cc1ccc(-c2cc(C(F)(F)F)nn2-c2ccc(S(N)(=O)=O)cc2)cc1 [CELECOXIB],46.1,–,30,–,247,87.7
CS(=O)(=O)c1ccc(-c2nc3ccccn3c2Nc2ccccn2)cc1,22.2,Active,17.2,–,–,–
c1ccc(Nc2c(-c3ccncc3)nc3ccccn23)cc1,13,Active,49.9,–,–,11.5
c1ccc(Nc2c(-c3ccccc3)nc3ccccn23)cc1,10.8,Active,63.9,–,–,14.5
